An excerpt weighted towards active compounds, which were near 2.8% of everything screened.
NPY-Y1 PAM-ag: NPY-Y1 receptor potentiators or agonists, primary screen, cell-based | NPY-Y1 expressing cells, potentiator/agonist activation | activation, % at 3.6 µM | 220,000 tested, 0.37% active; in the data active = activation above about 33%, passing the limit was not always enough;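 note: cells stimulated with NPY at EC10 then isoproterenol at EC100; 0% = low agonist plus stimulus and 100% = saturating agonist plus stimulus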
PGE2 EP2 inh: human EP2 receptor antagonists, primary screen, TR-FRET cAMP, C6 glioma cells; Prostaglandin E2 receptor EP2 subtype (Homo sapiens), P43116; C6 glioma cells expressing human EP2; cells stimulated with saturating PGE2; inhibition, % at 25 µM; 260,000 tested, 0.52% active; AID 1422, 2008;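 active = percent inhibition above 40 after rounding to a whole number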;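 note: rat C6 glioma host cells with rolipram phosphodiesterase inhibitor present; the protocol text gives 20 µM as final concentration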
Target sequence (P43116 whole entry, looked up): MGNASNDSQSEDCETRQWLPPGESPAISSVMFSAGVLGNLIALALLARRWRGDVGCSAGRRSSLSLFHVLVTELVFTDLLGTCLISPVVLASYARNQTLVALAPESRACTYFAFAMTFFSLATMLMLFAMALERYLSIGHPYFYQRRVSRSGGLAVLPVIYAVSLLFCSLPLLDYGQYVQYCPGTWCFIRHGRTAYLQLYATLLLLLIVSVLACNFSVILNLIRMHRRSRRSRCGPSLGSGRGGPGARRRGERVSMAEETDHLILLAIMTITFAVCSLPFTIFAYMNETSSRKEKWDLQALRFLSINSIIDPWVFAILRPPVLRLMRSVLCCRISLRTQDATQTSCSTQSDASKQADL
EP2 modulator: EP2 receptor modulators, cAMP readout, primary screen, cell-based, HTRF cAMP, PGE2 stimulation | Prostaglandin E2 receptor EP2 subtype (Homo sapiens), P43116 | EP2-expressing cells, cAMP HTRF FRET, PGE2 co-stimulation | induction, % at 25 µM | 260,000 tested, 0.83% active;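 active = compounds whose cAMP rise, as percent of the full-agonist control response, exceeds 60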;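 note: rat C6 glioma line stably carrying human EP2 under a CMV promoter; the protocol text gives 20 µM as final concentration; 100% = response of wells given 1 µM PGE2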
NPY Y2 blocker: NPY-Y2 receptor antagonists, primary screen, cell-based; Neuropeptide Y receptor type 2 (Homo sapiens), P49146; NPY-Y2 expressing cells, antagonist mode; inhibition, % at 2.7 µM; 140,000 tested, 0.99% active; in the data active = inhibition above about 17%;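 note: 0% = vehicle with agonist challenge and 100% = reference antagonist with challenge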
NPY Y1 blocker: NPY-Y1 receptor antagonists, primary screen, cell-based; 200,000 tested, 1% active; HEK293-CNG Y1 cells, membrane potential fluorescence; NPY at EC95, then isoproterenol; inhibition, % at 3.6 µM; AID 1040, 2008; Neuropeptide Y receptor type 1 (Homo sapiens), P25929;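 active = inhibition above the campaign mean inhibition of all tested compounds plus 3 SD, cut at about 20% in these data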;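 note: 0% = DMSO wells given NPY plus isoproterenol and 100% = isoproterenol alone without NPY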
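Material: HEK293 cells with Y1 receptor plus CNG channel; times: compound incubation 1 h at room temperature, readout 45 min post-stimulation; signal: fluorescence, membrane potential probe; read-out basis: fluorescence ratio normalized to % inhibition between controls; benchmarks: full-block control isoproterenol-only wells, zero-block control NPY plus isoproterenol wells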
NPY2 pot ag: NPY-Y2 potentiators or agonists, primary screen, cell-based; cells expressing NPY-Y2, potentiator/agonist read-out; 220,000 tested, 0.45% active; AID 1359, 2008; Neuropeptide Y receptor type 2 (Homo sapiens), P49146; activation, % at 3.6 µM; in the data active = activation above about 27%;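 note: cells stimulated with NPY near EC25 plus isoproterenol at EC100; 0% = vehicle plus submaximal agonist and 100% = vehicle plus saturating agonist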
NPY-Y1 confirm: NPY-Y1 potentiators or agonists, confirmation, cell-based; cell-based NPY-Y1 potentiator/agonist assay; shares compounds with NPY-Y1 PAM-ag; AID 1546, 2009; activation, % at 3.6 µM; 280 tested, 20% active; in the data active = activation above about 45%;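 note: cells challenged with NPY at its EC10 plus isoproterenol stimulus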
NPY-Y2 counter: NPY-Y2 potentiators or agonists, counter-screen for NPY-Y1 potentiator project, cell-based, fluorescence | activation, % at 3.6 µM | HEK293-CNG cells, membrane-potential fluorescence (FLIPR), 1536-well | shares compounds with NPY-Y1 PAM-ag | 280 tested, 20% active; in the data active = activation above about 33%
NPY-Y1 ag: NPY-Y1 direct agonists without NPY, confirmation, counter-screen for NPY-Y1 potentiator project, cell-based, fluorescence; shares compounds with NPY-Y1 PAM-ag; HEK293 Y1-CNGC, membrane potential fluorescence, agonist mode; activation, % at 3.6 µM; 280 tested, 50% active; AID 1697, 2009;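 active = percent activation above the mean of DMSO-only control wells plus 3 SD of those wells, cut at about 18% in these data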;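 note: cells challenged with isoproterenol plus Ro 20-1724 with no NPY in test wells; Y1 agonism lowers isoproterenol-driven cAMP and reduces probe fluorescence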
NPY-Y2 agonist: NPY-Y2 direct agonists without NPY, counter-screen for NPY-Y1 potentiator project, cell-based, fluorescence | HEK293 Y2-CNGC, membrane potential fluorescence, agonist mode | activation, % at 3.6 µM | shares compounds with NPY-Y1 PAM-ag | 280 tested, 67% active;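 active = activation above the solvent-only control wells' mean plus 3 SD, cut at about 11% in these data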;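 note: 0% = DMSO with isoproterenol and 100% = 40 nM NPY maximal response; agonism lowers cAMP so well fluorescence drops in active wells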
CNGC counter: CNGC cAMP sensor activity inhibitors, counter-screen for NPY-Y1 potentiator/agonist project, cell-based, HEK293-CNG parental, membrane potential fluorescence, Y1 set; inhibition, % at 3.6 µM; 280 tested, 42% active; AID 1704, 2009; shares compounds with NPY-Y1 PAM-ag; isoproterenol cAMP;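 active = inhibition above the mean of stimulated solvent-only control wells plus 3 SD, cut at about 22% in these data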;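 note: 0% = isoproterenol-stimulated DMSO wells and 100% = unstimulated DMSO wells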
The depositor's hits bear a star; . = no result shown.

SMILES | NPY-Y1 PAM-ag | PGE2 EP2 inh | EP2 modulator | NPY Y2 blocker | NPY Y1 blocker | NPY2 pot ag | NPY-Y1 confirm | NPY-Y2 counter | NPY-Y1 ag | NPY-Y2 agonist | CNGC counter
Cc1cc(-c2cnc(C)nc2C2CCN(CC(=O)NCc3ccc4c(c3)OCO4)CC2)on1 | . | . | 1.7 | . | . | . | . | . | . | . | .
Cc1ccc2cc(CN(Cc3cccs3)C(=O)Nc3ccccc3Cl)c(=O)[nH]c2c1C | . | 9.2 | 4.0 | . | . | . | . | . | . | . | .
CCN(CC)S(=O)(=O)c1ccc2[nH]cc(C(=O)NCCCN3CCCCC3)c(=O)c2c1 | -7.0 | 6.5 | 16.3 | 1.6 | -3.9 | -2.2 | . | . | . | . | .
Cn1nc(C(F)(F)F)c(-c2ccc(F)cc2)c1NC(=O)Nc1ccc(F)cc1 | 48.4* | 8.4 | 4.0 | . | . | 38.4 | 59.1* | 45.2* | 58.4* | 51.5* | 49.2*
CCOC(=O)Cn1c(=O)oc2cc(S(=O)(=O)NCc3cccs3)ccc21 | 33.4* | 14.6 | -13.3 | 1.9 | -8.8 | 26.8 | 48.4* | 27.2 | 46.1* | 28.7* | 60.6*
COc1ccc(C2(C(=O)NCc3ccc(C)c(Cl)c3)CCOCC2)cc1OC | . | 3.9 | 4.5 | . | . | . | . | . | . | . | .
O=C(c1ccc2c3c(cccc13)CC2)C1CCCN(Cc2ccncc2)C1 (stereo not drawn) | 77.4* | 5.8 | -63.2 | . | 1.3 | 2.3 | -26.8 | -4.0 | -32.8 | -6.5 | -7.1
C=CCNc1nc(NCc2ccco2)nc(OCC)n1 | 1.8 | 8.8 | 35.1 | 0.6 | -2.9 | -1.1 | . | . | . | . | .
CC(=O)Nc1ccc(S(=O)(=O)N2CC=C[C@H]2C(=O)NCCc2ccccc2)cc1 | . | 7.0 | -48.1 | . | . | . | . | . | . | . | .
O=C(COC(=O)c1ccc(NS(=O)(=O)c2cccs2)cc1O)Nc1nc2ccccc2s1 | 43.1* | 5.6 | -23.8 | . | -3.3 | 22.5 | 35.0 | 24.0 | 38.2* | 24.7* | 21.8*
COc1ccc(CC(=O)Nc2ccc(C(C)=O)cc2)cc1 | 37.2* | 9.2 | -18.3 | . | -9.2 | 13.6 | 23.4 | 14.7 | 32.6* | 34.9* | 31.3*
Cc1n[nH]c(C)c1CCC(=O)N1CCCC(n2nc(-c3cccs3)ccc2=O)C1 (stereo not drawn) | . | . | -34.9 | . | . | . | . | . | . | . | .
Cc1ccc(S(=O)(=O)N(CC(=O)Nc2ccccc2C(=O)O)c2ccc(Cl)cc2)cc1 | 44.2* | 6.4 | -16.8 | . | 4.0 | 3.3 | 8.1 | 4.4 | 4.7 | 20.3* | 7.3
O=C(c1cc(-c2cccc(O)c2)on1)N1CCN(C(c2ccccc2)c2ccccc2)CC1 | 32.1* | 3.1 | 47.9 | 1.0 | 7.8 | -5.8 | 32.0 | 5.3 | 17.5* | 15.9* | 7.4
N#Cc1ccc(NC(=O)Nc2ccc(Cl)cc2)cc1 | 48.9* | 16.4 | -19.4 | -1.8 | -8.9 | 27.2 | 33.7 | 32.6 | 23.0* | 28.0* | 32.4*
CCc1ccc(S(=O)(=O)Nc2ccc(O)c3c(=O)cc(-c4ccccc4Cl)oc23)cc1 | . | 20.3 | 44.0 | . | . | . | . | . | . | . | .

Bioassay records (PubChem)
